Assay results: ChEMBL document CHEMBL4706580, “4-Amino-1,2,4-triazole-3-thione-derived Schiff bases as metallo-β-lactamase inhibitors” (Eur J Med Chem, 2020)
Active and inactive are the calls of the source. The rule behind the calls is not given here.

Experiments:
[1] = Inhibition of beta-lactamase L1 (unknown origin) expressed in Escherichia coli BL21(DE3) using nitrocefin as substrate by measuring substrate hydrolysis at 100 uM preincubated for 30 mins by spectrophotometric analysis
Summary of the method: (§1)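 Enzyme 0.2–0.8 nM in 25 mM HEPES pH 7.5 with 50 μM ZnCl2 final, pre-incubated 30 min at 21 °C with inhibitor (100 μM screen). Nitrocefin 100 μM final, read at 482 nm, 30 °C. Residual activity vs three uninhibited samples; Ki (1–100 μM inhibitor) from Hanes linearization, competitive model. Triplicate.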

[2] = Inhibition of beta-lactamase VIM2 (unknown origin) expressed in Escherichia coli BL21(DE3) using imipenem as substrate by measuring substrate hydrolysis at 200 uM by spectrophotometric analysis
Summary of the method: (§2)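 Purified enzyme (overproduced in E. coli BL21(DE3), pET-9a; ion-exchange and gel filtration), 1-70 nM final. Reporter substrate 150 μM imipenem, read at 300 nm, 30 °C, 50 mM HEPES pH 7.5. Single-point screen at 100 or 200 μM; Ki from v0/vi vs [I] (0.5–1,000 μM final) assuming competitive inhibition, or Dixon plot. Triplicate.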

[3] = Inhibition of beta-lactamase IMP-1 (unknown origin) expressed in Escherichia coli BL21(DE3) using imipenem as substrate by measuring substrate hydrolysis at 100 uM by spectrophotometric analysis; summary of the method: as §2
[4] = Inhibition of beta-lactamase L1 (unknown origin) expressed in Escherichia coli BL21(DE3) using nitrocefin as substrate by measuring substrate hydrolysis at 200 uM preincubated for 30 mins by spectrophotometric analysis
[5] = Inhibition of beta-lactamase IMP-1 (unknown origin) expressed in Escherichia coli BL21(DE3) using imipenem as substrate by measuring substrate hydrolysis at 200 uM by spectrophotometric analysis; summary of the method: as §2
[6] = Inhibition of beta-lactamase VIM2 (unknown origin) expressed in Escherichia coli BL21(DE3) using imipenem as substrate by measuring substrate hydrolysis at 100 uM by spectrophotometric analysis; summary of the method: as §2
[7] = Inhibition of beta-lactamase NDM1 (unknown origin) expressed in Escherichia coli BL21(DE3) using cefotaxime/nitrocefin as substrate by measuring substrate hydrolysis at 100 uM by spectrophotometric analysis
[8] = Inhibition of beta-lactamase L1 (unknown origin) expressed in Escherichia coli BL21(DE3) using nitrocefin as substrate by measuring substrate hydrolysis preincubated for 30 mins by spectrophotometric analysis; summary of the method: as §1
[9] = Inhibition of beta-lactamase VIM4 (unknown origin) expressed in Escherichia coli BL21(DE3) using imipenem as substrate by measuring substrate hydrolysis at 100 uM by spectrophotometric analysis; summary of the method: as §2
[10] = Inhibition of beta-lactamase NDM1 (unknown origin) expressed in Escherichia coli BL21(DE3) using cefotaxime/nitrocefin as substrate by measuring substrate hydrolysis at 200 uM by spectrophotometric analysis
[11] = Inhibition of beta-lactamase CphA (unknown origin) expressed in Escherichia coli BL21(DE3) using imipenem as substrate by measuring substrate hydrolysis by spectrophotometric analysis
Summary of the method: (§3)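 Enzyme 0.2–0.8 nM in 15 mM cacodylate pH 6.5, no added zinc, pre-incubated 30 min at 21 °C with inhibitor (100 μM screen). Imipenem substrate added from 10 mM stock; hydrolysis at 300 nm, 30 °C. Residual activity vs three uninhibited samples; Ki (1–100 μM inhibitor) by Hanes linearization, competitive model. Triplicate.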

[12] = Inhibition of beta-lactamase CphA (unknown origin) expressed in Escherichia coli BL21(DE3) using imipenem as substrate by measuring substrate hydrolysis at 100 uM by spectrophotometric analysis; summary of the method: as §3
[13] = Inhibition of beta-lactamase VIM4 (unknown origin) expressed in Escherichia coli BL21(DE3) using imipenem as substrate by measuring substrate hydrolysis by spectrophotometric analysis; summary of the method: as §2
[14] = Inhibition of beta-lactamase VIM2 (unknown origin) expressed in Escherichia coli BL21(DE3) using imipenem as substrate by measuring substrate hydrolysis by spectrophotometric analysis; summary of the method: as §2
[15] = Inhibition of beta-lactamase NDM1 (unknown origin) expressed in Escherichia coli BL21(DE3) using cefotaxime/nitrocefin as substrate by measuring substrate hydrolysis by spectrophotometric analysis
Summary of the method: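 His-tagged enzyme from E. coli BL21(DE3) pET-15b, affinity-purified, 1-70 nM final. Reporter substrate 120 μM cefotaxime (260 nm) or 100 μM nitrocefin (482 nm), 30 °C, 50 mM HEPES pH 7.5. Inhibitor 0.5–1,000 μM final; competitive Ki from v0/vi vs [I] slope or Dixon plot. Triplicate.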

[16] = Inhibition of beta-lactamase VIM-4 (unknown origin) expressed in Escherichia coli LZ2310 assessed as potentiation of ampicillin antibacterial activity by measuring ampicillin induced diameter of inhibition zone at 40 uM incubated for 18 hrs by disk diffusion method (reference value: 6 mm)
Summary of the method: (§4)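 Efflux-deficient E. coli LZ2310 (NorE, MdfA, AcrA knocked out) carrying pLB-II with the cloned MBL gene. Mueller-Hinton, CLSI disk diffusion; antibiotic disks (30 µg cefoxitin for VIM-2, 10 µg ampicillin for VIM-4, 30 µg ceftazidime for NDM-1/IMP-1) loaded with inhibitor in DMSO (≤15 µL). Zone diameter after 18 h, 35 ± 1 °C; DMSO and 220 µg EDTA controls. Triplicate.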

[17] = Inhibition of beta-lactamase VIM-2 (unknown origin) expressed in Escherichia coli LZ2310 assessed as potentiation of cefoxitin antibacterial activity by measuring cefoxitin induced diameter of inhibition zone at 40 uM incubated for 18 hrs by disk diffusion method (reference value: 14 mm); summary of the method: as §4

Structure (SMILES)	inhibition [1]	inhibition [2]	inhibition [3]	inhibition [4]	inhibition [5]	inhibition [6]	inhibition [7]	inhibition [9] [%]	inhibition [10]	inhibition [12] [%]	inhibition zone (IZ) [16] [mm]	inhibition zone (IZ) [17] [mm]	Ki [8] [µM]	Ki [11] [µM]	Ki [13] [µM]	Ki [14] [µM]	Ki [15] [µM]
S=c1[nH]nc(-c2ccccc2-c2ccccc2)n1/N=C/c1ccc(OCc2ccccc2)cc1	inactive	inactive	inactive	inactive	inactive	inactive	45%										
Cc1ccccc1-c1n[nH]c(=S)n1/N=C/c1cc(O)ccc1[N+](=O)[O-]		inactive	47%			inactive	inactive	32	inactive				16	9			
Cc1ccccc1-c1n[nH]c(=S)n1/N=C/c1ccc(O)cc1	43%	inactive	37%			inactive	inactive		inactive	35					1.3		
Oc1ccc(/C=N/n2c(-c3cc(O)ccc3O)n[nH]c2=S)c(O)c1		inactive	50%			inactive	inactive		inactive				15	5	3		
Oc1ccc(/C=N/n2c(C(c3ccccc3)c3ccccc3)n[nH]c2=S)c(O)c1	inactive	inactive	inactive	inactive	inactive	inactive	inactive	50	inactive								
Oc1ccc(/C=N/n2c(CCc3ccccc3)n[nH]c2=S)c(O)c1	51%		45%					54				14		6		9	168
O=C(O)c1cccc(-c2cccc(/C=N/n3c(-c4ccc5ccccc5c4)n[nH]c3=S)c2)c1	45%		inactive		inactive	30%			50%						2.8		
Oc1ccc(/C=N/n2c(Cc3ccc4ccccc4c3)n[nH]c2=S)c(O)c1	inactive	inactive	64%	inactive		inactive	inactive	30	inactive								
Cc1ccccc1-c1n[nH]c(=S)n1/N=C/c1ccc([N+](=O)[O-])cc1	56%	inactive	43%			inactive	inactive		inactive	59	6				1.4		
Cc1ccccc1-c1n[nH]c(=S)n1/N=C/c1ccccc1	inactive		34%	inactive			32%							70	20	20	
Oc1ccc(/C=N/n2c(-c3cc4ccccc4[nH]3)n[nH]c2=S)c(O)c1	inactive	inactive	inactive	inactive	inactive	inactive	inactive	55	inactive								
Oc1ccc(/C=N/n2c(-c3cc(Cl)cc(Cl)c3)n[nH]c2=S)c(O)c1	40%		55%				50%					14			4	3.8	

More lines, main results first:

inhibition [1]	inhibition [2]	inhibition [3]	inhibition [4]	inhibition [5]	inhibition [6]	inhibition [7]	inhibition [9] [%]	inhibition [10]	inhibition [12] [%]	inhibition zone (IZ) [16] [mm]	inhibition zone (IZ) [17] [mm]	Structure (SMILES)	Ki [8] [µM]	Ki [11] [µM]	Ki [13] [µM]	Ki [14] [µM]	Ki [15] [µM]
		35%					53		56			O=C(O)c1ccccc1/C=N/n1c(-c2cccc3ccccc23)n[nH]c1=S	1.1			14.5	76
46%		54%								6	14	Oc1ccc(/C=N/n2c(-c3ccccc3)n[nH]c2=S)c(O)c1		26	1.7		
		inactive		inactive	35%	inactive		inactive				O=C(O)c1ccccc1/C=N/n1c(-c2cccc(Br)c2)n[nH]c1=S	3		2		
59%		48%					57	60%	51		14	O=C(O)c1ccccc1/C=N/n1c(Cc2ccccc2)n[nH]c1=S				3.2	
	inactive	inactive		inactive	inactive			60%				O=C(O)c1ccccc1/C=N/n1c(-c2ccc3ccccc3c2O)n[nH]c1=S	0.5		2		
inactive		inactive	inactive	inactive	45%	65%	65					Oc1ccc(/C=N/n2c(-c3cccc(-c4ccccc4)c3)n[nH]c2=S)c(O)c1					
inactive		inactive	inactive	inactive		inactive	55	inactive				Oc1ccc(/C=N/n2c(-c3ccc4ccccc4c3)n[nH]c2=S)c(O)c1					
30%		66%						50%	35			Oc1ccc(/C=N/n2c(-c3cccc(Cl)c3)n[nH]c2=S)c(O)c1			3		
inactive	inactive		inactive	50%	inactive			60%				Cc1ccccc1-c1n[nH]c(=S)n1/N=C/c1ccccc1C#N			6.5		
inactive	inactive	inactive	inactive	inactive	inactive	32%	49					O=C(O)c1ccccc1/C=N/n1c(-c2ccccc2-c2ccccc2)n[nH]c1=S					
40%	inactive	inactive		inactive	inactive		51					O=C(O)c1ccccc1/C=N/n1c(-c2cccc(F)c2)n[nH]c1=S					
